SKN-1 inh: blocks SKN-1 activity in C. elegans. 360,000 tested, 0.49% active. AID 624304. C. elegans VP596 Pgst-4::GFP/RFP ratio, acrylamide-induced, 24 h. inhibition, % at 21.8 µM;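 active = interference check ratio from 0.5 to 1.5 plus GFP to RFP signal ratio inhibition reaching or exceeding a fixed threshold, cut at about 30% in these data, passing the limit was not always enough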
MT1-MMP act inh: blocks activation of human MT1-MMP. 360,000 tested, 0.061% active. GFP/RFP ratio change, % at 20 µM. P50281. HT1080 RFP-PRO-GFP cells, GFP/RFP ratio fluorescence, overnight; percent of plate control window, DMSO zero;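 active = GFP/RFP ratio change of at least 30% with cell ATP level not reduced by more than half and red fluorescence within 50% of control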
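Test system: HT1080 RFP-PRO-GFP cells; Benchmarks: DMSO and RFP-L50D-GFP cell wells; Timing: cells overnight before dosing, compound overnight, 37 °C, 5% CO2; Compound: one 20 µM compound dose with 1% DMSO; Read-out: GFP/RFP fluorescence ratio.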
MsrA act: activates bovine MsrA enzyme. 360,000 tested, 0.3% active. AID 602163. purified bovine MsrA, absorbance read-out. activation, % at 10.6 µM; in the data active = activation above about 7.5%;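 also: 0% = vehicle and 100% = reference activator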
MsrA inh: inhibitors of bovine MsrA; 360,000 tested, 0.75% active; purified bovine MsrA, absorbance read-out; AID 651718; inhibition, % at 15.5 µM; in the data active = inhibition above about 4.5%;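 also: 0% = vehicle wells with enzyme and 100% = reference inhibitor wells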
pCIP destab: lowers stability of the mouse p/CIP coactivator protein | Q05BA5 | decrease of EGFP signal, % at 10 µM | 290,000 tested, 0.01% active | AID 1984 | F442A p/CIP-EGFP cells, EGFP fluorescence, 16 h;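 active = EGFP signal decrease of at least 30% at 10 µM or well 3 SD below plate mean, unless failing retest; inactive = the rest, including hits failing retest or dose response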
Target sequence (Q05BA5 1-1403): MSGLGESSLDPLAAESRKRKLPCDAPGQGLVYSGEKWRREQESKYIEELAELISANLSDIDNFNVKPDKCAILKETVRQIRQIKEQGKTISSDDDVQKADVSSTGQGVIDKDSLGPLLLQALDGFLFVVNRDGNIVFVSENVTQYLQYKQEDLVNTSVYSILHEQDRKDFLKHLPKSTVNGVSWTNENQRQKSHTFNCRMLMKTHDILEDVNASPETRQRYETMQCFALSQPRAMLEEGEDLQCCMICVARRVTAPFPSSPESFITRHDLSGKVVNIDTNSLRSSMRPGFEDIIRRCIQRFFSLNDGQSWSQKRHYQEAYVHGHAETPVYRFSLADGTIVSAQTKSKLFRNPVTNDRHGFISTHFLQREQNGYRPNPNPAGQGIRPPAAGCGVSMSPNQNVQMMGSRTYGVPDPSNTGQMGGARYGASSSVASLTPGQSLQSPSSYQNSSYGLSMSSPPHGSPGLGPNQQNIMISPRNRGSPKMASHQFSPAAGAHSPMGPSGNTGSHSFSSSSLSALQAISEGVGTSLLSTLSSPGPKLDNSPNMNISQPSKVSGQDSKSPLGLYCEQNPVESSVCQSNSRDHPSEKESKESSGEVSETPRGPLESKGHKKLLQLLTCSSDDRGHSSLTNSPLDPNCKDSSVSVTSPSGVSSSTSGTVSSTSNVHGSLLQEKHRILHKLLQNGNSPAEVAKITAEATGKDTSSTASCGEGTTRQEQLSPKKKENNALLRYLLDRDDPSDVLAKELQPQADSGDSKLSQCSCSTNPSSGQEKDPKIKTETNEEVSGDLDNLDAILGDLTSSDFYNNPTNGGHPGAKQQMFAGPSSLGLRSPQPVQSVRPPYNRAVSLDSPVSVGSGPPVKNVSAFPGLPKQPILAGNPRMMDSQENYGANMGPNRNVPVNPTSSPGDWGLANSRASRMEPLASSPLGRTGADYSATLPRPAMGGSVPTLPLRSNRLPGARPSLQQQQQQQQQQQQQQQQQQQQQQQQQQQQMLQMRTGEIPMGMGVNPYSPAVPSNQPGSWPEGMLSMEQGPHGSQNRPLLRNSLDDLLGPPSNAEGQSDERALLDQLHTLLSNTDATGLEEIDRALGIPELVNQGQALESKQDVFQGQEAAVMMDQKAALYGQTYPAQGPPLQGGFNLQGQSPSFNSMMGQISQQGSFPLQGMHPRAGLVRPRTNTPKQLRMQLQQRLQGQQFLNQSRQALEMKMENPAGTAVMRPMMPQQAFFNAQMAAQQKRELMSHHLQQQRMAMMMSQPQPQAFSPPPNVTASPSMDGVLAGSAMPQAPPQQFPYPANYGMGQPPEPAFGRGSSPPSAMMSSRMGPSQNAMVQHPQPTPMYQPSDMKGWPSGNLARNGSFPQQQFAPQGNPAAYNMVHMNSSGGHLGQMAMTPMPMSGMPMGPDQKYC
An asterisk follows results filed as active; · = no result shown. Compounds with a hit are over-represented: about 1.6% of the library has one in this group of screens.

SMILES | SKN-1 inh | MT1-MMP act inh | MsrA act | MsrA inh | pCIP destab
COc1ccc(OC)c(N)c1 | 69 | 37* | 3 | 1 | -6
CN1CCCCC(NC(=O)c2cccc(F)c2)C1=O (stereo not drawn) | · | · | · | 0 | ·
CC(C)C[C@H]1COc2cccc(F)c2S(=O)(=O)N1 | · | · | · | -1 | ·
CN(C(=O)OC(C)(C)C)c1ccc(-c2nc3ccccc3s2)cc1 | 43* | 6 | -6 | -1 | ·
Cc1cc(C(=O)N/N=C/C=C/c2ccc3c(c2)OCO3)n[nH]1 | 6 | 3 | -6 | 8.9* | -6
c1ccc2c(c1)nc(N1CCOCC1)c1nncn12 | 25 | -3 | -1 | 4.6* | -8
O=C(Nc1ccc(C2CC2(Cl)Cl)cc1)c1ccccc1Br (stereo not drawn) | 47* | 2 | -4 | 2 | 1
O=C(CSc1nnc(COc2ccc(Cl)cc2)o1)NC1CC2CCC1C2 (stereo not drawn) | 39* | 0 | -2 | 0 | -5
O=C(OCCN1CCCCC1)C1(c2ccccc2)CCCC1 | -4 | -2 | -4 | 0 | -7
CC1Cc2cc(/C=C3/SC(=S)N(C)C3=O)ccc2O1 (stereo not drawn) | 24 | 1 | -1 | 1 | -5
O=[N+]([O-])c1ccc(O)c(C=Nc2cccc3ccccc23)c1 | -3 | 5 | 0 | 2 | 3
COc1ccc(OC)c(N(CC(=O)NCc2ccccc2)S(=O)(=O)c2ccc(OC)c(OC)c2)c1 | -7 | · | -2 | 0 | -1
O=[N+]([O-])c1ccccc1-c1nc(-c2ccc(Br)o2)no1 | 58* | -4 | -3 | 0 | 9
CC(=O)Nc1ccc(N2CCN(C(=O)c3cccs3)CC2)cc1 | -14 | -1 | -1 | 0 | -5
CN(Cc1ccccc1)C1=CC(=[N+]2CCCCC2)CC(C)(C)C1 | -6 | -4 | -18 | 4.7* | -25
O=C(O)CSc1c(-c2ccccc2)c2cc(Cl)ccc2[nH]c1=O | -3 | 1 | -9 | 2 | 1
COc1ccc(NS(=O)(=O)c2cccc(C(=O)NCC(c3ccc(OC)cc3)N3CCCC3)c2)cc1 (stereo not drawn) | 4 | 1 | -1 | 0 | ·
CCCCN1CC(COCc2ccccc2)Oc2cccc(N3CCCCC3)c2S1(=O)=O (stereo not drawn) | · | · | · | 1 | ·
COc1ccc(N2C[C@@]3(O)CC[C@@H](O)[C@@H](OC)[C@@H]3[C@@](C)(O)[C@@H]2CC=C(C)C)cc1 | · | · | · | 0 | ·
O=C1[C@H](c2ccccc2)[C@@H](c2ccncc2)N1c1ccncc1 | · | · | · | 0 | ·
CC(C)c1ccc(OCCCN2CCC(C(O)(c3ccccc3)c3ccccc3)CC2)cc1 | · | · | · | -1 | ·
Cc1cccnc1N=O | · | · | · | 0 | ·
CN(C)CCNC(=O)c1coc(=O)c(Br)c1 | 11 | -2 | -3 | 4 | 4
Clc1ccc(Cn2nnc(-c3ccccc3)n2)cc1 | 54* | 3 | -3 | -1 | 6
Cc1[nH]nc2c1C(c1ccc3c(c1)OCO3)N(Cc1ccccc1)C2=O (stereo not drawn) | · | · | · | 0 | ·
SMILES | SKN-1 inh | MT1-MMP act inh | MsrA act | MsrA inh | pCIP destab
CSCC[C@H](N)C(=O)N1CCC(C(=O)N[C@@H](Cc2c[nH]c3ccccc23)C(=O)O)CC1 | 36* | -3 | -3 | -1 | 3
Cc1ccc(N(CC(=O)NCC2CCCO2)S(=O)(=O)c2ccc(Cl)cc2)cc1C (stereo not drawn) | 35* | -6 | -2 | -1 | -14
Cc1ccccc1C(=O)Nc1ccc2c(C#N)c3nc4ccccc4nc3n2c1 | 36* | 2 | -7 | 1 | -12
CCCc1c(-c2cccc(Br)c2)ncn1CCc1ccccc1OC | · | · | · | 0 | ·
CSC1=C(C#N)C(c2ccc(Cl)cc2)C2=C(CC(C)(C)CC2=O)N1 (stereo not drawn) | 35* | -14 | -2 | 0 | -10
COC(=O)c1cc(CC(=O)c2ccc(O)cc2O)c(C)o1 | -5 | 3 | -4 | 7.2* | -4
O=C1c2ccccc2-c2nc3ccccc3nc21 | -1 | 2 | 4 | 0 | -7
COc1ccc(CCNC(=O)COc2nsnc2N2CCOCC2)cc1OC | 40* | 0 | -1 | 0 | 5
CCCC(=O)OC[C@H]1CN([C@H](C)c2ccccc2)S(=O)(=O)c2c(F)cccc2O1 | · | · | · | -1 | ·
Cc1cc2ccccc2n1CCNC(=O)c1cccs1 | 46* | 48 | -6 | -1 | -9
O=C(Nc1cccnc1)c1cc(-c2ccc3c(c2)OCO3)on1 | 39* | 5 | -5 | 1 | -16
Cc1ccc(-c2c(C)nn3c(N4CCOCC4)cc(C)nc23)cc1 | 35* | -1 | -3 | 0 | 0
CN(C)S(=O)(=O)c1ccc(N2CCCC2)c(C(=O)NCCc2ccc(F)cc2)c1 | -23 | 2 | -7 | 0 | 3
O=C(CSc1ncn[nH]1)Nc1ccc(Cl)c(Cl)c1 | 44* | 2 | -2 | -1 | -6
CN(C)c1ccc(N=Nc2cccc(F)c2)cc1 | 34* | 1 | -12 | 1 | -8
O=C(CNSc1ccc([N+](=O)[O-])cc1[N+](=O)[O-])OCc1ccccc1 | · | · | · | 1 | ·
O=C(Nc1ccon1)c1ccc(N2CCCCC2)c([N+](=O)[O-])c1 | 10 | 1 | -2 | 0 | 0
COCC(=O)Nc1sc2c(c1C(=O)OC)CCCC2 | 34* | -69 | -3 | 0 | -6
S=C1Cc2ccccc2N1 | -4 | -7 | 26* | -1 | -8
O=C(O)c1cc(O)ccc1N=Nc1ccccc1 | 22 | 9 | -2 | 4.6* | -3
CCCCCCCCN1C(=O)[C@@H](CC(=O)NCCC(C)C)C[C@@]2(C(=O)OC)C1=C[C@H](C(C)(C)C)O[C@@H]2C | · | · | · | -1 | ·
CCOc1cc([N+](=O)[O-])cc(/C=C2/NC(=O)N(Cc3ccccc3F)C2=O)c1O | 14 | 20 | -4 | 4.6* | 5
Clc1ccccc1Cn1nnc(-c2ccccc2)n1 | 11 | -3 | -4 | 1 | 1
COC(=O)[C@]12C[C@H](CC(=O)N3CCN(C(=O)c4ccco4)CC3)C(=O)N(Cc3ccccc3)C1=C[C@H](C1CCCC1)O[C@@H]2C | · | · | · | 1 | ·
Cc1ccc(NC(=O)COC(=O)C2(C)CC2(Cl)Cl)cc1S(=O)(=O)N1CCOCC1 (stereo not drawn) | 41* | 3 | -2 | 0 | ·
SMILES | SKN-1 inh | MT1-MMP act inh | MsrA act | MsrA inh | pCIP destab
C[C@H]1C(C(=O)N(C)C2CCCCC2)=Cc2c(n(-c3ccc(F)cc3)c(=O)n2CCCOc2ccccc2)C=C1c1ccccc1 | · | · | · | 1 | ·
COc1ccc(C=CC(=O)c2ccc([N+](=O)[O-])cc2)cc1 | -3 | 3 | 1 | -1 | ·
CCCn1c(/C=N/Nc2nc3ccccc3[nH]2)nc2ccccc21 | 22 | 7 | 4 | 2 | 0
COc1cc2cc(C(=O)Nc3ccc4c(c3)OCCO4)[nH]c2cc1OC | -4 | 3 | -5 | 4.6* | -1
COc1ccc(Nc2ccc(OC)cc2)cc1 | 47 | 38* | -12 | -2 | 6
Cc1cc(CN(C)C(=O)CC2C(=O)NCCN2CC(c2ccccc2)c2ccccc2)on1 (stereo not drawn) | 13 | · | -1 | 2 | 5
O=C(O)C1CCCC2CN3CCc4c([nH]c5ccccc45)C3C(O)C21 (stereo not drawn) | 37* | -16 | -2 | 0 | -6
